# Key:
# [1] = Percent block of sciatic nerve sartorius muscle twitch of frog 30 min after indirect stimulation and exposure to 50 uM toxin for 60 min; assay type: functional, Muscle tissue
# In short: (§1)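 Frog sartorius nerve-muscle in oxygenated physiological solution (100% O2, pH 6.9-7.1). Indirect: nerve stimulated with supramaximal 0.05-0.1 ms pulses via Ag-AgCl salt-bridge electrode. Direct: supramaximal 1.0-2.0 ms rectangular pulses at 0.05 Hz through bipolar platinum electrode around mid-muscle. Compounds at 50 µM, diluted in physiological solution just before use, applied 60 min. Twitch tension recorded; means ± SD from at least three muscles.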
# [2] = Percent block of sciatic nerve sartorius muscle twitch of frog 30 min after direct stimulation and exposure to 50 uM toxin for 60 min; assay type: functional, Muscle tissue; in short: as §1
# [3] = Percent block of sciatic nerve sartorius muscle twitch of frog 60 min after direct stimulation and exposure to 50 uM toxin for 60 min; assay type: functional, Muscle tissue; in short: as §1
# [4] = Percent block of sciatic nerve sartorius muscle twitch of frog 60 min after indirect stimulation and exposure to 50 uM toxin for 60 min; assay type: functional, Muscle tissue; in short: as §1
# [5] = Percent maximum potentiation of the sciatic nerve sartorius muscle twitch after direct stimulation and exposure to 50 uM toxin for 60 min; assay type: functional, frog, Muscle tissue; in short: as §1
# [6] = Percent maximum potentiation of the sciatic nerve sartorius muscle twitch after indirect stimulation and exposure to 50 uM toxin for 60 min; assay type: functional, frog, Muscle tissue; in short: as §1
SMILES,Block [1],Block [2],Block [3],Block [4],Activity [5],Activity [6]
CCCC[C@@H]1[C@@H](OC(C)=O)CCCC12CCCC[N+]2(C)C.[I-] (some centres undefined),85%,34%,47%,91%,–,–
CCCCC1C(OC(=O)OC)CCCC12CCCCN2C(=O)OC (centres undefined),0%,0%,0%,0%,–,–
CCCC[C@@H]1[C@H](O)CCCC12CCCCN2 (some centres undefined),55%,19%,30%,61%,–,–
CCCCC1C(O)CCCC12CCCCN2 (centres undefined),96%,52%,52%,100%,–,–
CCCC[C@@H]1[C@@H](O)CCCC12CCCC[N+]2(C)C.[I-] (some centres undefined),39%,29%,43%,49%,–,–
CCCC[C@@H]1[C@H](O)CCCC12CCCCN2C (some centres undefined),62%,5%,5%,65%,–,–
CCCCC1C(OC(C)=O)CCCC12CCCCN2C (centres undefined),88%,22%,25%,94%,–,–
CCCCC1C(OC(=O)OC)CCCC12CCCCN2 (centres undefined),67%,14%,25%,82%,–,–
CCCC[C@@H]1C(=O)CCCC12CCCCN2C (some centres undefined),49%,26%,33%,56%,–,–
CCCCC1C(O)CCCC12CCCCN2C(C)=O (centres undefined),10%,20%,24%,26%,103%,116%
CCCCC1C(O)CCCC12CCCCN2C (centres undefined),78%,24%,30%,92%,–,–
CCCC[C@@H]1C(=O)CCCC12CCCCN2 (some centres undefined),46%,8%,25%,58%,–,–
CCCCC1C(OC(C)=O)CCCC12CCCCN2C(C)=O (centres undefined),0%,0%,0%,0%,118%,125%
CCCC[C@@H]1[C@H](O)CCCC12CCCC[N+]2(C)C.[I-] (some centres undefined),74%,48%,49%,83%,–,–
CCCCC1C2CCCC13CCCCN3C(=O)O2 (centres undefined),35%,22%,31%,66%,–,–
CCCC[C@@H]1C(=O)CCCC12CCCCN2C(C)=O (some centres undefined),7%,0%,6%,20%,102%,117%
CCCCCC1CCC[C@]2(CCC[C@H](O)C2CCCC)N1 (some centres undefined),100%,47%,45%,100%,–,–
